{"source": "ChEMBL document CHEMBL4229344", "about": "(Eur J Med Chem, 2018)", "key": {"[1]": {"system": "Rattus norvegicus", "experiment": "Apparent volume of distribution in Sprague-Dawley rat at 10 mg/kg, po", "type": "ADME, organism-based", "details": "in vivo"}, "[2]": {"target": "Tyrosine-protein kinase HCK (Homo sapiens) (UniProt P08631)", "sequence (P08631 2-526 limits assumed)": "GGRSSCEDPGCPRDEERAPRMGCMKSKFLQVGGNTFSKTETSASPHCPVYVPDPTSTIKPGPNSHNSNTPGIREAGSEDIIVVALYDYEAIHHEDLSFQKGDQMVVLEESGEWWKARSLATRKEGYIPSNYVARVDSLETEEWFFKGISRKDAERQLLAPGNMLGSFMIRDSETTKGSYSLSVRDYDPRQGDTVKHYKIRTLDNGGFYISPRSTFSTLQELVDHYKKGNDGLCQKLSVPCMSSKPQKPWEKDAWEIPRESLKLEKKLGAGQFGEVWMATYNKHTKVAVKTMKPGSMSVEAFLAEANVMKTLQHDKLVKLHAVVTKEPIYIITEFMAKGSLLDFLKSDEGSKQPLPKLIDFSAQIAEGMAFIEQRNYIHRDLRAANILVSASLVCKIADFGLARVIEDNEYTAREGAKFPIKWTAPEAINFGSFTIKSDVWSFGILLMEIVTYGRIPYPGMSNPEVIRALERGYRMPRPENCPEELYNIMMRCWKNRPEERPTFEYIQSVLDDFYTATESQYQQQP", "experiment": "Binding affinity to wild-type human full length HCK (M22 to P526 residues) expressed in bacterial expression system assessed as residual binding level at 1 uM by Kinomescan method relative to control", "outline": "(§1)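 KINOMEscan competition binding against 468 purified kinases/mutants, test compound at 1 µM; residual binding relative to control.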"}, "[3]": {"target": "Serine/threonine-protein kinase 3 (Homo sapiens) (UniProt Q13188)", "experiment": "Binding affinity to wild-type human partial length MST2 (D17 to E318 residues) expressed in bacterial expression system assessed as residual binding level at 1 uM by Kinomescan method relative to control"}, "[4]": {"target": "Mitogen-activated protein kinase 12 (Homo sapiens) (UniProt P53778)", "sequence (P53778 whole entry, the tested form may be a part)": "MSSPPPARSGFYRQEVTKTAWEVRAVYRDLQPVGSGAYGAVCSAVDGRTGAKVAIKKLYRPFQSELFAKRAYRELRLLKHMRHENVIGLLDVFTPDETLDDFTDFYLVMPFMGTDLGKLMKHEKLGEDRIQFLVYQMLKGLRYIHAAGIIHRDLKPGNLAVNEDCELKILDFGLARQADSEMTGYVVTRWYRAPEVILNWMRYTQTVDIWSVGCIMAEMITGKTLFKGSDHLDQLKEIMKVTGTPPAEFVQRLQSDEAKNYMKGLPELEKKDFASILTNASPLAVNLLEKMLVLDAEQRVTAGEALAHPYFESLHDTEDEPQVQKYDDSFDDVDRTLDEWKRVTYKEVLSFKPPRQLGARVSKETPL", "experiment": "Binding affinity to wild-type human full length p38-gamma (M1 to L367 residues) expressed in mammalian expression system assessed as residual binding level at 1 uM by Kinomescan method relative to control", "outline": "as §1"}, "[5]": {"target": "Mitogen-activated protein kinase kinase kinase 10 (Homo sapiens) (UniProt Q02779)", "sequence (Q02779 whole entry, looked up, the tested form may be a part)": "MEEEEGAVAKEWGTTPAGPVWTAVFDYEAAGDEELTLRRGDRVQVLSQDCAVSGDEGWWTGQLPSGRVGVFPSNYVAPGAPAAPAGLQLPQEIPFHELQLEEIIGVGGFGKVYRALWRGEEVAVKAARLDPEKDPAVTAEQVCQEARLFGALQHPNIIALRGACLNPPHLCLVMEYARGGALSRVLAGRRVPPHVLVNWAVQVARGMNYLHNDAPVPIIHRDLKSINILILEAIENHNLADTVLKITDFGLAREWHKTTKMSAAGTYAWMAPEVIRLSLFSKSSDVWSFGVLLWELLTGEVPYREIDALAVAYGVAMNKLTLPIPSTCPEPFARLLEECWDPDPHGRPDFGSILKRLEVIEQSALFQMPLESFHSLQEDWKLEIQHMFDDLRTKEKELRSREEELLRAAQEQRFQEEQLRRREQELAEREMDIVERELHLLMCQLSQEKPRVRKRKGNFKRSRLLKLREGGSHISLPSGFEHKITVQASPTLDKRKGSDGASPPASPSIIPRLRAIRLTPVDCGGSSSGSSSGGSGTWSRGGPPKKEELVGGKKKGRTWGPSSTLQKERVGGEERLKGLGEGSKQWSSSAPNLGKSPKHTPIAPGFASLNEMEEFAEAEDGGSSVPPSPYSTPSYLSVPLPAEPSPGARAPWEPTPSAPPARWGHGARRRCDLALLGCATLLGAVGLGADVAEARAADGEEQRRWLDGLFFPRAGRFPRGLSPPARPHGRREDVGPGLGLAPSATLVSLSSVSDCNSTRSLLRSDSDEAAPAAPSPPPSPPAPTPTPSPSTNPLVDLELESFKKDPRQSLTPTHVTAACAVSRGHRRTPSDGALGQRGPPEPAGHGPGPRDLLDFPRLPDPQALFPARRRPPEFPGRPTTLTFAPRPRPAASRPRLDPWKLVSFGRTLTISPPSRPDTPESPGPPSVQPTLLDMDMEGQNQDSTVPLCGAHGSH", "experiment": "Binding affinity to wild-type human partial length MLK2 (V52 to W380 residues) expressed in bacterial expression system assessed as residual binding level at 1 uM by Kinomescan method relative to control"}, "[6]": {"target": "RAF proto-oncogene serine/threonine-protein kinase (Homo sapiens) (UniProt P04049)", "sequence (P04049 whole entry, the tested form may be a part)": "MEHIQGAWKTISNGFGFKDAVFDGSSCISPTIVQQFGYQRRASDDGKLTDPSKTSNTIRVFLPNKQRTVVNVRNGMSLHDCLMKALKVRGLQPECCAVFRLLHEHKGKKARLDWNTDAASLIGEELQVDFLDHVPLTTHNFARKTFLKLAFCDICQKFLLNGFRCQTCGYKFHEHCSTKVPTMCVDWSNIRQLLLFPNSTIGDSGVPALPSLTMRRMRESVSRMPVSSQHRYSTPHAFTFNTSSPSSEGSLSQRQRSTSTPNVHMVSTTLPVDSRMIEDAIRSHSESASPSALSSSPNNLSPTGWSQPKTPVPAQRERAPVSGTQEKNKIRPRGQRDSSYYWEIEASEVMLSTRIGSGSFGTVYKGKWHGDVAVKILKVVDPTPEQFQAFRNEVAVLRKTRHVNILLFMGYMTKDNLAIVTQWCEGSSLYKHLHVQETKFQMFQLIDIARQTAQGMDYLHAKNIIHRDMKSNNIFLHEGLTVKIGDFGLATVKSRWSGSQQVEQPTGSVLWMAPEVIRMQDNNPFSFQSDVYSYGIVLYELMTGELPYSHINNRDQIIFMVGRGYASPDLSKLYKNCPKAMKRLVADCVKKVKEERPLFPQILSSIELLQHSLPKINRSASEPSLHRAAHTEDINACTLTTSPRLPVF", "experiment": "Binding affinity to wild-type human partial length RAF1 (I330 to T640 residues) expressed in bacterial expression system assessed as residual binding level at 1 uM by Kinomescan method relative to control"}, "[7]": {"target": "Tyrosine-protein kinase Yes (Homo sapiens) (UniProt P07947)", "sequence (P07947 2-543 limits assumed)": "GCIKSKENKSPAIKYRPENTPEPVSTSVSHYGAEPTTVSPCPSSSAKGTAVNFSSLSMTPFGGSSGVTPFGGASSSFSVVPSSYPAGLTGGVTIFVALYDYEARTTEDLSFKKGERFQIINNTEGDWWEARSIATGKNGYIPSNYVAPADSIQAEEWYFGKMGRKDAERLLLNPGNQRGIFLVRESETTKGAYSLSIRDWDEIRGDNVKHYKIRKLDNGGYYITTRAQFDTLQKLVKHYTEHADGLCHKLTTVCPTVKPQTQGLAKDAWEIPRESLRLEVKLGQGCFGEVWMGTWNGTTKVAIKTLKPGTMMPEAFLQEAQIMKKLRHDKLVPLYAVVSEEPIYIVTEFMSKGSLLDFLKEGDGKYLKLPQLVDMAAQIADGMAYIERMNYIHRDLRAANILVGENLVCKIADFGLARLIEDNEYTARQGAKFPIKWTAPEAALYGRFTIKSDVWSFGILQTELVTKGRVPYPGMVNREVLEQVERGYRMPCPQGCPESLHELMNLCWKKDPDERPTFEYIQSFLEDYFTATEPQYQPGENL", "experiment": "Binding affinity to wild-type human partial length YES (T257 to L543 residues) expressed in bacterial expression system assessed as residual binding level at 1 uM by Kinomescan method relative to control"}, "[8]": {"target": "Tyrosine-protein kinase FRK (Homo sapiens) (UniProt P42685)", "sequence (P42685 whole entry, the tested form may be a part)": "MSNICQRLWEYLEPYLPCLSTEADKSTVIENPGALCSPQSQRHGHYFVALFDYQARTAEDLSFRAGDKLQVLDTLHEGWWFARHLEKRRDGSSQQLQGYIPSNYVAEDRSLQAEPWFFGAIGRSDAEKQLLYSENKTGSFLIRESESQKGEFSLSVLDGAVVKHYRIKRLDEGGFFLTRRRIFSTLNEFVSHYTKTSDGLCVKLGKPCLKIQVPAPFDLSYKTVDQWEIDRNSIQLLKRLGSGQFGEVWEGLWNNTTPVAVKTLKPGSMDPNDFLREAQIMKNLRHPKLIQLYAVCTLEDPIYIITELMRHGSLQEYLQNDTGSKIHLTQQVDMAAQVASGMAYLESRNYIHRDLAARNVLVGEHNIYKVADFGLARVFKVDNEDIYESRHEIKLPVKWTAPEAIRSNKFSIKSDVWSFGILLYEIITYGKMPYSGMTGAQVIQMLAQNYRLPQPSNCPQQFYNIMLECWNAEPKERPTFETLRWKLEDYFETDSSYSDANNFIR", "experiment": "Binding affinity to wild-type human partial length FRK (A215 to F503 residues) expressed in bacterial expression system assessed as residual binding level at 1 uM by Kinomescan method relative to control", "outline": "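Kinome-wide competition binding screen against a panel of 468 purified kinases/mutants, with the test compound at a single concentration of 1 μM. Read-out is the relative binding activity of each kinase in the presence of compound.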"}, "[9]": {"target": "Serine/threonine-protein kinase D1 (Homo sapiens) (UniProt Q15139)", "sequence (Q15139 whole entry, the tested form may be a part)": "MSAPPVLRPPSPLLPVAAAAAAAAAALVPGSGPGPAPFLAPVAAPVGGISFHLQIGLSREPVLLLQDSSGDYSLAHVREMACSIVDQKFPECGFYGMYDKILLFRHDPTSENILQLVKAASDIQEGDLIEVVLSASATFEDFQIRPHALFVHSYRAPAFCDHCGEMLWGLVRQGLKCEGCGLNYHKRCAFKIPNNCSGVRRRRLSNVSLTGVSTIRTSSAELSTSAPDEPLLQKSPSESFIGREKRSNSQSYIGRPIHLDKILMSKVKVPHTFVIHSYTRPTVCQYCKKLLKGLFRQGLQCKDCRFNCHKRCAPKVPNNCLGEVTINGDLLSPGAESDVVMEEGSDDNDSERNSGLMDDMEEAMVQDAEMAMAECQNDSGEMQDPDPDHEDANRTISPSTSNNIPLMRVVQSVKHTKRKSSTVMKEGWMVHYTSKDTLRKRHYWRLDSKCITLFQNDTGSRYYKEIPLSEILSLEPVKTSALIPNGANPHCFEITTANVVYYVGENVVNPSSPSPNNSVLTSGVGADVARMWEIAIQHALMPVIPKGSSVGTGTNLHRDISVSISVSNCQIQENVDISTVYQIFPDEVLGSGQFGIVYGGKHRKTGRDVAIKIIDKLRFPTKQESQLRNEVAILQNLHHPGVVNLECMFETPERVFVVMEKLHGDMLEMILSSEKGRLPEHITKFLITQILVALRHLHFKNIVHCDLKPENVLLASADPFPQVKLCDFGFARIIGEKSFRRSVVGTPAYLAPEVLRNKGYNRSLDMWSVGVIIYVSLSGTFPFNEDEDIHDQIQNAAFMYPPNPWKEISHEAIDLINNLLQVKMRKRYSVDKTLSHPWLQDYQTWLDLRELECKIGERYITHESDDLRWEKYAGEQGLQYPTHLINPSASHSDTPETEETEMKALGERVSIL", "experiment": "Binding affinity to wild-type human partial length PRKD1 (G551 to E870 residues) expressed in bacterial expression system assessed as residual binding level at 1 uM by Kinomescan method relative to control", "outline": "(§2)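 KINOMEscan competition binding against a panel of 468 purified kinases/mutants, compound tested at 1 μM; readout is relative binding activity versus control.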"}, "[10]": {"target": "Uncharacterized serine/threonine-protein kinase SBK3 (Homo sapiens) (UniProt P0C264)", "sequence (P0C264 whole entry, the tested form may be a part)": "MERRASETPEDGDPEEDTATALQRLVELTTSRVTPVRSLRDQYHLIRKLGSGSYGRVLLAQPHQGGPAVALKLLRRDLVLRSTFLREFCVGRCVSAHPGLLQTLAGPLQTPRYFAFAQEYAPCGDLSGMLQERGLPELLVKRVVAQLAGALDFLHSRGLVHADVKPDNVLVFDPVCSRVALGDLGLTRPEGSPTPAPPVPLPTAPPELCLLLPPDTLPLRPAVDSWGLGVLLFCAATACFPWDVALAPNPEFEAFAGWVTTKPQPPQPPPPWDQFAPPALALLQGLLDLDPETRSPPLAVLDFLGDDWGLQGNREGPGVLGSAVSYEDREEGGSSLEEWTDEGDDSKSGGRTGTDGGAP", "experiment": "Binding affinity to wild-type human partial length SgK110 (L22 to R329 residues) expressed in bacterial expression system assessed as residual binding level at 1 uM by Kinomescan method relative to control", "outline": "as §2"}, "[11]": {"target": "Focal adhesion kinase 1 (Homo sapiens) (UniProt Q05397)", "experiment": "Binding affinity to wild-type human partial length FAK (D402 to R696 residues) expressed in bacterial expression system assessed as residual binding level at 1 uM by Kinomescan method relative to control"}}}
{"smiles": "Cc1ccc(NC(=O)c2ccc(CN(CCN(C)C)C(=O)c3cccnc3)cc2)cc1Nc1nccc(-c2cccnc2)n1", "values": [{"measurement": "Vz", "setting": "[1]", "result": 256.181, "unit": "L/kg"}, {"measurement": "Activity", "setting": "[2]", "result": 83, "unit": "%"}, {"measurement": "Activity", "setting": "[3]", "result": 100, "unit": "%"}, {"measurement": "Activity", "setting": "[4]", "result": 69, "unit": "%"}, {"measurement": "Activity", "setting": "[5]", "result": 96, "unit": "%"}, {"measurement": "Activity", "setting": "[6]", "result": 100, "unit": "%"}, {"measurement": "Activity", "setting": "[7]", "result": 100, "unit": "%"}, {"measurement": "Activity", "setting": "[8]", "result": 80, "unit": "%"}, {"measurement": "Activity", "setting": "[9]", "result": 75, "unit": "%"}, {"measurement": "Activity", "setting": "[10]", "result": 72, "unit": "%"}, {"measurement": "Activity", "setting": "[11]", "result": 90, "unit": "%"}]}
